Experimental data gathered from unrelated publications.
Compare with care: the assays were run in different laboratories.
Target: Homeodomain-interacting protein kinase 4 (HIPK4, Homo sapiens, UniProt Q8NE63)
One construct used (Q8NE63 1-616): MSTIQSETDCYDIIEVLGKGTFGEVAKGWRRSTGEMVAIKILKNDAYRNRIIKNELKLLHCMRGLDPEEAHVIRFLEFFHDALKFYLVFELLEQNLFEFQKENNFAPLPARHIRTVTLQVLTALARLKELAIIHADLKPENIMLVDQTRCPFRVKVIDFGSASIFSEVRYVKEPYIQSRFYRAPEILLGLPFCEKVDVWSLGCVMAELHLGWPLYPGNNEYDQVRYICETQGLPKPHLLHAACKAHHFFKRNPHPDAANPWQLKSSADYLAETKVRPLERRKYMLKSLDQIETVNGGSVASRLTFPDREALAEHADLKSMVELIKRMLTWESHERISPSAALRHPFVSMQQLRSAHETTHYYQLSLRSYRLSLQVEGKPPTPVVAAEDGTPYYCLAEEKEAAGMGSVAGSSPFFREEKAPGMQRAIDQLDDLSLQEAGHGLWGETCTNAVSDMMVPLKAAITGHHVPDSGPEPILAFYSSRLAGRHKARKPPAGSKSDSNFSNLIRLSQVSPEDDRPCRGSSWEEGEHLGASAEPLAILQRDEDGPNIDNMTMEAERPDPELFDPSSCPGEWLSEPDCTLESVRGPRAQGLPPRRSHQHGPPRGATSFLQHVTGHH

`COc1cc2ncnc(Nc3ccc(Oc4ccccc4)c(C)c3C)c2cc1OC` gave an inhibition of -2% (enzyme activity; inhibitor; 1 µM).
The remaining activity of `O=C(O)c1ccc2c(c1)nc(Nc1ccc3ccccc3c1)c1ccncc12` is reported as -10% (enzyme activity; inhibitor; radiometric; 1 µM).
`N#CC1(c2ccccn2)CCN(Cc2cc(C(=O)N3CCCC3)c(=O)n3ccccc23)CC1` gave a remaining binding of 67% (cell-free assay; competition with immobilised ligand; 1 µM).
`O=C(O)c1ccc2c(c1)nc(Nc1cccc(F)c1)c1ncncc12` has a remaining activity of 52% (enzyme activity; inhibitor; radiometric; 1 µM).
The remaining binding of `CCCOc1ccc([C@H]2[C@H](C(=O)O)[C@@H](c3ccc4c(c3)OCO4)CN2CC(=O)Nc2c(CC)cccc2CC)cc1` is reported as 70% (cell-free assay; competition with immobilised ligand; 1 µM).
`O=C(O)c1ccc2c(c1)nc(NCCc1cccc(Cl)c1)c1ccncc12` gave a remaining activity of 47% (enzyme activity; inhibitor; radiometric; 1 µM).
For `CCCS(=O)(=O)Nc1ccc(F)c(C(=O)c2c[nH]c3ncc(-c4ccc(Cl)cc4)cc23)c1F`, the inhibition was < 10% (enzyme activity; inhibitor; 1 µM).
With `CS(=O)(=O)c1cc(C2(NC(=O)c3cncc4c3cnn4-c3ccc(F)cc3)CC2)ccn1` the remaining binding was 100% (cell-free assay; competition with immobilised ligand; 1 µM).
`O=C(O)c1ccc2c(c1)nc(Nc1ccc3ccccc3c1)c1ncncc12` gave a remaining activity of 109% (enzyme activity; inhibitor; radiometric; 1 µM).
`Nc1ncnc2occ(-c3ccc(NC(=O)Nc4cc(C(F)(F)F)ccc4F)cc3)c12` gave a remaining signal of 0.95% (cell-free assay; inhibitor; 20 µM).
With `O=C(O)c1ccc2c(c1)nc(NCc1ccccc1)c1ccncc12` the remaining activity was 33% (enzyme activity; inhibitor; radiometric; 1 µM).
For `CCC(=O)N[C@@H]1CC[C@H](C(=O)N(C)c2ccc(-c3nc4ccccc4o3)cc2)C1`, the remaining binding was 100% (cell-free assay; competition with immobilised ligand; 1 µM).
With `CNC(=O)c1cc(Oc2ccc(NC(=O)Nc3ccc(Cl)c(C(F)(F)F)c3)cc2)ccn1` the remaining signal was 4.85% (cell-free assay; 0.5 µM).
The remaining binding of `O=C(Nc1cnc(Oc2ccc(F)cc2)nc1)N1CCc2ncccc2[C@@H]1c1ccc(F)cc1` is reported as 100% (cell-free assay; competition with immobilised ligand; 1 µM).
`O=C1Nc2ccc(Cl)cc2C1=Cc1cc(Cl)c(O)c(Cl)c1` has a remaining signal of 88.4% (cell-free assay; 0.5 µM).
The remaining binding of `CS(=O)(=O)N1CCCC(NC(=O)[C@H](CCC2CCCCC2)NC(=O)c2ccc(CNC(=O)c3cnc4ccccn34)cc2)C1` (some centres unmarked) is reported as 88% (cell-free assay; competition with immobilised ligand; 0.1 µM).
With `O=C1NC(=O)c2cc(Nc3ccc(F)cc3)c(Nc3ccc(F)cc3)cc21` the remaining signal was 82.5% (cell-free assay; 0.5 µM).
The remaining activity of `O=C(O)c1ccc2c(c1)nc(Nc1ccc(F)c(Cl)c1)c1ncncc12` is reported as 6% (enzyme activity; inhibitor; radiometric; 1 µM).
For `N#CCCc1ccc2c(c1)-c1[nH]c3ccc([N+](=O)[O-])cc3c1CC(=O)N2`, the remaining signal was 113% (cell-free assay; 0.5 µM).
The remaining activity of `O=C(Nc1cnn(-c2csc(C(=O)NC3COC3)c2)c1)Nc1c(F)cccc1Cl` is reported as 111% (enzyme activity; inhibitor; 5 µM).
